Experimental data reported in ChEMBL document CHEMBL1154234, “Cytotoxic constituents of Soymida febrifuga from Myanmar” (J Nat Prod, 2009).
pIC50: −log10 of the molar value.

Key:
Type in all cases: functional, cell-based
PANC-1 = assay: Cytotoxicity against human PANC1 cells in nutrient-deprived condition after 24 hrs by WST8 assay
Outline: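 PANC-1 seeded 2 × 10^4/well in DMEM, 24 h at 37 °C, 5% CO2; washed with PBS and switched to nutrient-deprived medium (or DMEM) with serial dilutions for 24 h. After PBS wash, DMEM with 10% WST-8 added for 3 h, absorbance at 450 nm. Viability vs blank and untreated control from three wells; PC50 reported.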

HT-1080 = assay: Cytotoxicity against human HT1080 cells after 72 hrs by MTT assay; details: HT-1080, 72 h
Outline: (§1)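 Cells grown in MEMR with 10% FBS, 0.1% NaHCO3 and 1% antibiotic antimycotic; seeded 2 × 10^3/well and left 24 h at 37 °C, 5% CO2 to attach. Graded concentrations then added in medium for 72 h; MTT (0.5 mg/mL) for 2 h, formazan taken up in DMSO, absorbance at 550 nm. IC50 from means of three wells.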

[1] = Cytotoxicity against mouse B16-BL6 cells after 72 hrs by MTT assay; details: B16-BL6, 72 h; outline: as §1
[2] = Cytotoxicity against mouse Colon 26-L5 cells after 72 hrs by MTT assay
Outline: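 Murine colon 26-L5 cells kept in RPMI 1640 with 10% FBS, 0.1% NaHCO3, 1% antibiotic antimycotic. Plated at 2 × 10^3/well, 24 h attachment at 37 °C, 5% CO2, then varying concentrations for 72 h. Read-out: MTT (0.5 mg/mL) 2 h, DMSO extraction, 550 nm; IC50 from means of three wells.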

HeLa = assay: Cytotoxicity against human HeLa cells after 72 hrs by MTT assay; outline: as §1
A549 = assay: Cytotoxicity against human A549 cells after 72 hrs by MTT assay; details: A549, 72 h; outline: as §1

Structure (SMILES) | PC50 (PANC-1) [µM] | pIC50 (HT-1080) | pIC50 [1] | pIC50 [2] | pIC50 (HeLa) | pIC50 (A549) | PC50 (PANC-1; Homo sapiens, PANC-1, 24 h) [µM]
Cc1c(O)ccc2c1O[C@@H](c1ccc(O)cc1)CC2 | 85.8 | 4.62 | 4.00 | 4.40 | 4.05 | 4.40 | 
COc1ccc(C(=O)CCc2c(OC)cc(O)cc2OC)cc1 | 85.7 | < 4.00 | 4.15 | 4.17 | < 4.00 | < 4.00 | 
COc1cc(O)cc2c1OC[C@H](Cc1ccc(O)cc1)C2 | >100 | 4.15 | < 4.00 | 4.31 | 4.18 | < 4.00 | 
COc1cc2c(cc1O)C[C@@H](Cc1ccc(O)cc1)CO2 | 63 | 4.76 | 4.12 | 4.65 | 4.42 | 4.72 | 
COc1ccc(C[C@@H]2COc3cc(O)cc(O)c3C2=O)cc1 |  | < 4.00 | 4.19 | 4.51 | < 4.00 | < 4.00 | > 100
COc1cc2cc(Cc3ccc(O)cc3)c(=O)oc2cc1O | 86.7 | 4.39 | < 4.00 | 4.21 | 4.16 | 4.06 | 
Oc1ccc(C[C@H]2COc3cc(O)ccc3C2)cc1 | 79 | 4.10 | < 4.00 | 4.35 | < 4.00 | < 4.00 | 
COc1c(O)cc2c(c1O)C(=O)[C@H](Cc1ccc(O)cc1)CO2 | >100 | 4.02 | < 4.00 | 4.05 | < 4.00 | < 4.00 | 
O=C1c2c(O)cc(O)cc2OC[C@H]1Cc1ccc(O)cc1 | >100 | < 4.00 | < 4.00 | 4.24 | < 4.00 | < 4.00 | 
O=C1c2ccc(O)cc2OC[C@H]1Cc1ccc(O)cc1 | >100 | < 4.00 | 4.00 | 4.16 | < 4.00 | < 4.00 | 
COc1cc(O)c(C)c2c1CC[C@H](c1ccc(O)cc1)O2 | 70.1 | 4.43 | 4.05 | 4.23 | 4.13 | 4.45 | 
COc1ccc2c(c1)O[C@H](c1ccc(O)cc1)CC2 | 74 | < 4.00 | 4.39 | 4.28 | < 4.00 | < 4.00 | 
COc1ccc(CCC(=O)c2ccc(O)cc2)c(O)c1 | >100 | < 4.00 | 4.24 | 4.09 | 4.34 | 4.92 | 
O=C(/C=C/c1ccccc1O)c1ccc(O)cc1O | >100 | 4.39 | < 4.00 | 4.54 | 4.05 | 4.05 | 
O=C(CCc1ccc(O)cc1O)c1ccc(O)cc1 | >100 | < 4.00 | < 4.00 | < 4.00 | < 4.00 | < 4.00 | 
COc1cc(O)ccc1C(=O)/C=C/c1ccc(O)cc1 | >100 | 4.57 | 4.30 | 4.85 | 4.48 | 4.18 | 
COc1ccc(CCC(=O)c2ccc(O)cc2)c(OC)c1 | 83.2 | < 4.00 | 4.26 | 4.49 | < 4.00 | 4.05 | 
COc1cc(O)cc(OC)c1CCC(=O)c1ccc(O)cc1 | 69.7 | 4.17 | 4.07 | 4.40 | 4.31 | 4.37 | 
COc1cc(O)cc(/C=C/c2ccc(O)cc2)c1 | 71.4 | 4.05 | < 4.00 | 4.45 | 4.32 | 4.04 | 
O=C(/C=C/c1ccccc1)c1ccc(O)cc1O [2',4'-DIHYDROXYCHALCONE] | 19 | 4.77 | < 4.00 | 5.33 | 4.61 | 4.63 | 
COc1cccc2c1C(=O)c1c(O)c3c(c(O)c1C2=O)C[C@@](O)(C(=O)CO)C[C@@H]3O[C@H]1C[C@H](N)[C@H](O)[C@H](C)O1 [DOXORUBICIN] |  | 6.39 | 5.51 | 5.51 |  | 6.08 | 
O=c1[nH]cc(F)c(=O)[nH]1 [FLUOROURACIL] |  | 5.07 | 5.13 | 6.39 | 6.36 | 5.23 | 
COc1cc(C(O)C(O)CO)ccc1O (centres undefined) [GUAIACYL GLYCEROL] | >100 | < 4.00 | < 4.00 | 4.01 | < 4.00 | < 4.00 | 
O=C(O)c1ccc(O)cc1 [PARABEN] | >100 | < 4.00 | 4.20 | 4.48 | 4.44 | < 4.00 | 
O=C1C[C@@H](c2ccccc2)Oc2cc(O)cc(O)c21 [PINOCEMBRIN] | 72.9 | 4.14 | < 4.00 | 4.15 | < 4.00 | < 4.00 | 
COc1cc(/C=C/c2ccc(O)cc2)cc(OC)c1 [PTEROSTILBENE] | 44.4 | 4.03 | 4.80 | 5.53 | 5.03 | 4.14 | 
Oc1ccc([C@H]2CCc3ccc(O)cc3O2)cc1 [TUPICHINOL C] | >100 | 4.30 | < 4.00 | 4.36 | 4.03 | 4.03 | 
